Data set [1] has as its system RG2. Briefly: Induction of autophagy in rat RG2 cells assessed as increase in LC3-II level at 100 uM pre-incubated for 15 mins before bafilomycin-A1 addition and further incubated for 4 hrs by Western blotting method. The class given is functional, cell-based. Background: Immunoblotting shows a protein as a band on a membrane.
Data set [2] deals with RG2. Briefly: Induction of autophagy in rat RG2 cells assessed as increase in LC3-II level at 10 uM pre-incubated for 15 mins before bafilomycin-A1 addition and further incubated for 4 hrs by Western blotting method. It is filed as functional, cell-based.
Data set [3] relates to RG2. Briefly: Induction of autophagy in rat RG2 cells assessed as optimum compound level causing increase in LC3-II level pre-incubated for 15 mins before bafilomycin-A1 addition and further incubated for 4 hrs by Western blotting method. The class given is functional. In short, it runs like this: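 Cells were tested at 1, 10 and 100 μM. The optimum concentration for autophagy stimulation was estimated from these few levels in preliminary single-series experiments.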

Data set [4] in a line: Apparent permeability of the compound across basolateral to apical side in human Caco2 cells at 10 uM incubated for 2 hrs by LC-MS/MS method. The class given is ADME, cell-based. To be noted: Caco-2. A digest of the protocol: (§1)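 Permeability was measured across Caco-2 epithelial monolayers.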
For orientation: Caco-2 monolayers are a common model of the intestinal barrier.

A short description of data set [5]: Apparent permeability of the compound across apical side to basolateral side in human Caco2 cells at 10 uM incubated for 2 hrs by LC-MS/MS method. It is filed as ADME, cell-based. To be noted: Caco-2. A digest of the protocol: as §1
Data set [6] is described as follows: Efflux ratio in human Caco2 cells at 10 uM incubated for 2 hrs by LC-MS/MS method. The class given is ADME, cell-based. To be noted: Caco-2.

The source made the active and inactive calls. The calls are words filed in the database; no cut-off is given here.

`CC(C)C1=C(P(=O)(O)O)N[C@H](C(=O)O)CS1`: the result in data set [1] was inactive. In data set [2], the outcome was Active.

In the case of `O=C(O)C1=CSC[C@@H](C(=O)O)N1`, the result in data set [1] and in data set [2] was Active.

As for `CCOC(=O)[C@@H]1CSC(CC)=C(C(=O)O)N1`, the Activity in data set [3] was over 10 µM.

The Papp B→A is how fast a substance crosses the layer from the basolateral side. For orientation: Papp A→B means the apparent permeability from the apical to the basolateral side of a cell layer. Regarding `CCOC(=O)[C@@H]1CSC=C(C(=O)O)N1`, in data set [4], the Papp B→A at 2 h, 10 µM was under 0.01 ×10⁻⁶ cm/s. In data set [5], the Papp A→B at 2 h, 10 µM is under 0.01 ×10⁻⁶ cm/s.

For `CCCCCCC1=C(P(=O)(O)O)N[C@H](C(=O)OCC)CS1`, the Papp B→A at 2 h, 10 µM in data set [4] is under 0.01 ×10⁻⁶ cm/s. In data set [3], the Activity was 1 to 10 µM. Besides, in data set [5], the Papp A→B at 2 h, 10 µM is under 0.01 ×10⁻⁶ cm/s.

Take `CCCCCCC1=C(P(=O)(O)O)N[C@H](C(=O)O)CS1`: the Papp B→A at 2 h, 10 µM in data set [4] was under 0.01 ×10⁻⁶ cm/s. Also, the Papp A→B at 2 h, 10 µM in data set [5] was under 0.01 ×10⁻⁶ cm/s.

With `CCCCC1=C(P(=O)(O)O)N[C@H](C(=O)OCC)CS1`, in data set [4], the Papp B→A at 2 h, 10 µM is under 0.01 ×10⁻⁶ cm/s. Further, the Papp A→B at 2 h, 10 µM in data set [5] is under 0.01 ×10⁻⁶ cm/s.

Usually efflux ratio stands for the permeability from basolateral to apical divided by that in the opposite direction, in the common usage. With `CCCCC1=C(P(=O)(O)O)N[C@H](C(=O)O)CS1`, the Papp B→A at 2 h, 10 µM in data set [4] amounted to 0.35 ×10⁻⁶ cm/s. Further, in data set [6], the efflux ratio at 2 h, 10 µM came to 0.33. Also, the Papp A→B at 2 h, 10 µM in data set [5] was 1.1 ×10⁻⁶ cm/s.

Values taken from ChEMBL document CHEMBL4184245, “Multiple-step, one-pot synthesis of 2-substituted-3-phosphono-1-thia-4-aza-2-cyclohexene-5-carboxylates and their corresponding ethyl esters” (Bioorg Med Chem Lett, 2018).
